# Experiments:
# Assay type in all cases: functional
# [1] = test system: Plasmodium yoelii; test: Antimalarial activity against multidrug-resistant Plasmodium yoelii infected in Swiss mouse assessed as animal survival at 48 mg/kg, im for 4 days and measured for 28 days; settings: 672 h, time 28 day
# Method in brief: (§1)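 Intramuscular dosing of groups of five Swiss mice (25 ± 1 g) infected on day 0 with 1 X 10⁶ parasitized RBC, on days 0–3 in two divided daily doses. Parasitaemia came from thin blood smears over days 4–28. Animals without patent infection till day 28 were recorded as cured. The strain is resistant to chloroquine, mefloquine and halofantrine.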
# [2] = test system: Plasmodium yoelii; test: Antimalarial activity against multidrug-resistant Plasmodium yoelii infected in Swiss mouse assessed as animal survival at 48 mg/kg, po for 4 days and measured for 28 days; settings: 672 h, time 28 day
# Method in brief: (§2)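 Swiss mice (25 ± 1 g) were inoculated with 1 X 10⁶ parasitized RBC on day 0. Groups of five were dosed orally on days 0–3 in two divided daily doses, in groundnut oil, 0.1 ml per dose. Thin blood smears were read on days 4–28, and mice without patent infection by day 28 counted as cured. β-Arteether was the positive control.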
# [3] = test system: Plasmodium yoelii; test: Antimalarial activity against multidrug-resistant Plasmodium yoelii infected in Swiss mouse assessed as inhibition of parasitemia at 48 mg/kg, im for 4 days measured on day 4 relative to control; settings: 96 h, time 4 day
# Method in brief: (§3)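 In this im regimen, mice (Swiss, 25 ± 1 g; n = 5 per dose) received 1 X 10⁶ parasitized RBC on day 0 and were treated on days 0–3 in two divided daily doses. Parasitaemia on day 4 was read from thin blood smears, and suppression = [(C−T)/C] × 100 relative to the control group. Full suppression meant none seen in 50 oil immersion fields.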
# [4] = test system: Plasmodium yoelii; test: Antimalarial activity against multidrug-resistant Plasmodium yoelii infected in Swiss mouse assessed as inhibition of parasitemia at 48 mg/kg, po for 4 days measured on day 4 relative to control; settings: 96 h, time 4 day
# Method in brief: (§4)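 Swiss mice (25 ± 1 g), five per dose, were infected with 1 X 10⁶ parasitized RBC on day 0. Dosing was oral on days 0–3, twice daily, in groundnut oil (0.1 ml per dose). Day-4 thin-smear parasitaemia gave % suppression = [(C−T)/C] × 100 versus the control group. 100% meant no parasites in 50 oil immersion fields.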
# [5] = test system: Plasmodium yoelii; test: Antimalarial activity against multidrug-resistant Plasmodium yoelii infected in Swiss mouse assessed as inhibition of parasitemia at 96 mg/kg, im for 4 days measured on day 4 relative to control; settings: 96 h, time 4 day; method in brief: as §3
# [6] = test system: Plasmodium yoelii; test: Antimalarial activity against multidrug-resistant Plasmodium yoelii infected in Swiss mouse assessed as inhibition of parasitemia at 96 mg/kg, po for 4 days measured on day 4 relative to control; settings: 96 h, time 4 day; method in brief: as §4
# [7] = test system: Plasmodium yoelii; test: Antimalarial activity against multidrug-resistant Plasmodium yoelii infected in Swiss mouse assessed as animal survival at 96 mg/kg, po for 4 days and measured for 28 days; settings: 672 h, time 28 day; method in brief: as §2
# [8] = test system: Plasmodium yoelii; test: Antimalarial activity against multidrug-resistant Plasmodium yoelii infected in Swiss mouse assessed as animal survival at 96 mg/kg, im for 4 days and measured for 28 days; settings: 672 h, time 28 day; method in brief: as §1
# [9] = test system: Plasmodium yoelii; test: Antimalarial activity against multidrug-resistant Plasmodium yoelii infected in Swiss mouse assessed as inhibition of parasitemia at 48 mg/kg, po for 4 days measured on day 4 relative to po dosed artemisinin; settings: time 4 day
# [10] = test system: Plasmodium yoelii; test: Antimalarial activity against multidrug-resistant Plasmodium yoelii infected in Swiss mouse assessed as animal survival at 24 mg/kg, po for 4 days and measured for 28 days; settings: 672 h, time 28 day; method in brief: as §2
# [11] = test system: Plasmodium yoelii; test: Antimalarial activity against multidrug-resistant Plasmodium yoelii infected in Swiss mouse assessed as inhibition of parasitemia at 48 mg/kg, im for 4 days measured on day 4 relative to po dosed artemisinin; settings: time 4 day
# [12] = test system: Plasmodium yoelii; test: Antimalarial activity against multidrug-resistant Plasmodium yoelii infected in Swiss mouse assessed as inhibition of parasitemia at 24 mg/kg, im for 4 days measured on day 4 relative to control; settings: 96 h, time 4 day; method in brief: as §3
# [13] = test system: Plasmodium yoelii; test: Antimalarial activity against multidrug-resistant Plasmodium yoelii infected in Swiss mouse assessed as animal survival at 24 mg/kg, im for 4 days and measured for 28 days; settings: 672 h, time 28 day; method in brief: as §1
# [14] = test system: Plasmodium yoelii; test: Antimalarial activity against multidrug-resistant Plasmodium yoelii infected in Swiss mouse assessed as inhibition of parasitemia at 24 mg/kg, po for 4 days measured on day 4 relative to control; settings: 96 h, time 4 day; method in brief: as §4
SMILES,survival at 48 mg/kg [1],survival at 48 mg/kg [2],inhibition in vivo at 48 mg/kg [3],inhibition in vivo at 48 mg/kg [4],inhibition in vivo at 96 mg/kg [5],inhibition in vivo at 96 mg/kg [6],survival at 96 mg/kg [7],survival at 96 mg/kg [8],also measured
C=C(c1ccc(Oc2cccc3c(OCCOC(=O)CCC(=O)O)cccc23)cc1)C1COC2(CCCC2)OO1 (centres undefined),0%,0%,28.3%,39.4%,,,,,
C=C(c1ccc(Oc2ccc(OCCO)cc2)cc1)C1COC2(OO1)C1CC3CC(C1)CC2C3 (centres undefined),,0%,,85.5%,100%,100%,100%,0%,
C=C(c1ccc(Oc2ccc3ccc(OCCO)cc3c2)cc1)C1COC2(OO1)C1CC3CC(C1)CC2C3 (centres undefined),0%,0%,51.4%,83.2%,,,,,
C=C(c1ccc(Oc2ccc3ccc(OCCOC(=O)CCC(=O)O)cc3c2)cc1)C1COC2(CCCC2)OO1 (centres undefined),100%,100%,100%,100%,,,,,fold change (FC) [9]: 2; survival at 24 mg/kg [10]: 0%; fold change (FC) [11]: 2; inhibition in vivo at 24 mg/kg [12]: 100%; survival at 24 mg/kg [13]: 80%; inhibition in vivo at 24 mg/kg [14]: 100%
C=C(c1ccc(Oc2cccc3c(OCCO)cccc23)cc1)C1COC2(CCCCC2)OO1 (centres undefined),0%,0%,46.2%,38.2%,,,,,
C=C(c1ccc(Oc2ccc(OCCOC(=O)CCC(=O)O)cc2)cc1)C1COC2(CCCC2)OO1 (centres undefined),,,,,77.8%,44.3%,0%,0%,
C=C(c1ccc(Oc2ccc(OCCO)cc2)cc1)C1COC2(CCCCC2)OO1 (centres undefined),,,,,72.4%,45.4%,0%,0%,
C=C(c1ccc(Oc2ccc3ccc(OCCO)cc3c2)cc1)C1COC2(CCCC2)OO1 (centres undefined),80%,80%,100%,100%,,,,,
C=C(c1ccc(Oc2ccc3ccc(OCCOC(=O)CCC(=O)O)cc3c2)cc1)C1COC2(OO1)C1CC3CC(C1)CC2C3 (centres undefined),0%,0%,58.8%,77.4%,,,,,
C[C@@H]1CC[C@H]2[C@@H](C)C(=O)O[C@@H]3O[C@@]4(C)CC[C@@H]1[C@]32OO4 [ARTEMISININ],100%,,100%,,,100%,,,inhibition in vivo at 24 mg/kg [12]: 100%; survival at 24 mg/kg [13]: 80%
C=C(c1ccc(Oc2cccc3c(OCCO)cccc23)cc1)C1COC2(CCCC2)OO1 (centres undefined),0%,0%,46.2%,44.1%,,,,,
C=C(c1ccc(Oc2ccc(OCCOC(=O)CCC(=O)O)cc2)cc1)C1COC2(CCCCC2)OO1 (centres undefined),,,,,28.4%,10%,0%,0%,
C=C(c1ccc(Oc2ccc(OCCOC(=O)CCC(=O)O)cc2)cc1)C1COC2(OO1)C1CC3CC(C1)CC2C3 (centres undefined),,,,,100%,35.6%,0%,40%,
C=C(c1ccc(Oc2cccc3c(OCCO)cccc23)cc1)C1COC2(OO1)C1CC3CC(C1)CC2C3 (centres undefined),0%,40%,46.2%,100%,,,,,
C=C(c1ccc(Oc2ccc(OCCO)cc2)cc1)C1COC2(CCCC2)OO1 (centres undefined),,,,,85.2%,38.4%,0%,0%,
C=C(c1ccc(Oc2ccc3ccc(OCCOC(=O)CCC(=O)O)cc3c2)cc1)C1COC2(CCCCC2)OO1 (centres undefined),60%,,100%,100%,,,,,
C=C(c1ccc(Oc2ccc3ccc(OCCO)cc3c2)cc1)C1COC2(CCCCC2)OO1 (centres undefined),0%,0%,71.6%,83.5%,,,,,
C=C(c1ccc(Oc2cccc3c(OCCOC(=O)CCC(=O)O)cccc23)cc1)C1COC2(OO1)C1CC3CC(C1)CC2C3 (centres undefined),0%,0%,42.2%,27.5%,,,,,
C=C(c1ccc(Oc2cccc3c(OCCOC(=O)CCC(=O)O)cccc23)cc1)C1COC2(CCCCC2)OO1 (centres undefined),0%,0%,26.6%,49.8%,,,,,

# From ChEMBL document CHEMBL4808228, “Synthesis of novel 1,2,4-trioxanes and antimalarial evaluation against multidrug-resistant Plasmodium yoelii nigeriensis” (2021)
